Only some compounds are listed: those with a hit (about 4.1% of all), similar ones and a draw of the others.
KCNK3 block = human KCNK3 channel inhibition, primary screen; O14649; CHO-KCNK3 thallium flux, FluxOR fluorescence; stronger effect = lower value; B-score at 10 µM; 340,000 compounds, 0.84% hits; AID 602410;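 active = B-score under library mean minus 4 SD, starting fluorescence ratio at most library mean plus 5 SD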;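 also: more negative B-score means stronger inhibition of thallium flux through KCNK3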
Target sequence (O14649 whole entry, looked up): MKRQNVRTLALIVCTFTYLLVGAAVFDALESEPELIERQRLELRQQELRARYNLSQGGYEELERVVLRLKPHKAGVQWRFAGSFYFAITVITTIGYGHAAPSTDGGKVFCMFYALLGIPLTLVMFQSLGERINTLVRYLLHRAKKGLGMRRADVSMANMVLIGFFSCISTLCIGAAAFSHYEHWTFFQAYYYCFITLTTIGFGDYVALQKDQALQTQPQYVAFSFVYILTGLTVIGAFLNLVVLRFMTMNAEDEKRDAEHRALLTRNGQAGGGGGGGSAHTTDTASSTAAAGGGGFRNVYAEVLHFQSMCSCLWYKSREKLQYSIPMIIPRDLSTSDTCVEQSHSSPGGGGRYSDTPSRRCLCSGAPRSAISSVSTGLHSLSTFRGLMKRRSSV
KCNK9 inh = blocks the human KCNK9 two-pore domain potassium channel; HEK293 KCNK9, FluxOR thallium flux fluorescence; stronger effect = lower value; B-score at 10 µM; 310,000 compounds, 1.2% hits;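 active = ratio B-score over 3 SD below the library mean, with starting fluorescence within 5 SD of its mean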;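 also: negative B-score means less thallium flux so channel inhibition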
KCNQ1 pot = human KCNQ1 channel potentiation or activation. CHO-K1 KCNQ1, thallium flux FluxOR fluorescence; stronger effect = higher value. B-score at 10 µM. 310,000 compounds, 0.35% hits. AID 2648;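 active = fluorescence ratio B-score, a plate-corrected score, at least three library SD, with initial intensity B-score within 5 SD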
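assay system = CHO-K1 cells stably expressing KCNQ1 | medium = assay buffer, equal DMSO in all wells | timing = 37 °C overnight plating, 90-min dark dye load, 20-min compound pretreatment | measured by = kinetic FluxOR thallium fluorescence, 10-s 1-Hz baseline, 110-s post-stimulus read | measure = fluorescence change relative to baseline, converted to B score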
Cl transport mod = modulates chloride dependent transport by human KCC2; Q9H2X9; KCC2 cells, thallium flux FluoZin-2 fluorescence; B-score of Tl+ flux slope (higher = more flux/activation; lower = inhibition) at 10 µM; 190,000 compounds, 2.2% hits; AID 1456;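 active = thallium flux slope and its plate-corrected score both differing from the plate sample mean at a set confidence after two filtering rounds, in either direction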;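 also: slope of fluorescence scaled to starting intensity during 10 to 20 s after thallium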
KCNQ1 block = blocks the human KCNQ1 potassium channel. P51787. CHO-K1 KCNQ1, FluxOR thallium flux fluorescence; stronger effect = higher value. B-score at 10 µM. 310,000 compounds, 1.3% hits. AID 2642;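 active = compounds whose thallium flux B-score, printed positive for inhibition, exceeds three library SD while starting fluorescence stays within three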;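 also: channel opened by potassium depolarization with thallium stimulus after 20 min compound exposure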
hERG protect = hERG (human) protection from proarrhythmic block; Q12809; CHO-hERG, FluxOR thallium flux, dofetilide IC70 present; activation (rescue from dofetilide block), less the hit threshold, % at 10 µM; 310,000 compounds, 0.51% hits;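 active = activation above the mean of controls blocked by dofetilide plus 5 SD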;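 also: thallium influx through hERG after potassium depolarization seen as dye fluorescence rise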
KCNK3 confirm = confirmation of human KCNK3 two-pore domain potassium channel inhibitors; shares compounds with KCNK3 block; CHO-KCNK3 thallium flux, FluxOR fluorescence; 0% buffer, 100% carvedilol maximal block; ratio percent of control, % at 10 µM; 2,400 compounds, 99% hits;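 active = ratio percent of control, averaged over triplicates, above buffer control mean plus 5 SD, cut at about 64% in these data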;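 also: ratio is the fluorescence rise from min to max over baseline after thallium stimulus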
KCNK3 uninduced = activity in cells without induced KCNK3 expression | shares compounds with KCNK3 block | non-induced KCNK3 parental cells, FluxOR thallium flux; stronger effect = lower value | thallium flux ratio (lower = more inhibition) at 10 µM | 2,400 compounds, 40% hits;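 active = thallium flux ratio, averaged over three wells, more than 5 SD below the buffer control mean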;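 also: host cells are CHO cells without KCNK3 induction; ratio is peak minus trough fluorescence over baseline then normalized to buffer controls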
Numbers without * were called inactive; i = inactive; . = no result given.

SMILES	KCNK3 block	KCNK9 inh	KCNQ1 pot	Cl transport mod	KCNQ1 block	hERG protect	KCNK3 confirm	KCNK3 uninduced
COc1ccc(OC)c(C2=NS(=O)(=O)N(C)C(C(=O)NCc3cccs3)=C2)c1	i	i	i	.	i	-10	.	.
CN(C)/C=C1\C(=O)ON=C1c1ccccc1	i	i	i	-0.52	i	-5	.	.
COCCN(CCOC)S(=O)(=O)c1ccc(C(=O)Nc2ccc(S(=O)(=O)Nc3nccc(C)n3)cc2)cc1	-8.9*	i	i	0.52	i	-1	70*	i
Oc1cccc(Nc2nc(O)c(/C=C3\C=Nc4ccccc43)s2)c1	-15*	.	.	-0.16	.	.	148*	0.083*
COC(=O)C1=C(C(=O)OC)C(c2ccc(OC)c(OC)c2)c2sc(=O)[nH]c2S1 (centres undefined)	i	i	i	-0.15	i	-5	.	.
COc1ccc(CNC(=O)COC(=O)CCN2C(=O)C3CC=CCC3C2=O)cc1OC (centres undefined)	i	.	.	.	.	.	.	.
COc1ccc(OC)c(NC(=O)C2CCN(C(=O)c3cccs3)CC2)c1	i	i	i	-0.069	i	-10	.	.
CCOC(=O)Nc1cccc(NC(=O)c2ccccc2F)c1	-8.8*	i	i	0.63	i	-10	100*	i
N#Cc1cc2cc3ccccc3nc2n2c(=O)c3ccccc3nc12	-9.6*	i	i	i	i	-9	122*	0.12*
COc1ccc(OC)c(-c2cc(C(=O)Nc3ccccc3C(N)=O)c3ccccc3n2)c1	-9.3*	i	i	.	i	-18	111*	0.14*
CC(CNC(=S)Nc1cc(F)cc(F)c1)CSc1ccc(Cl)cc1 (centres undefined)	-13*	i	i	0.24	9*	-15	117*	0.14*
FC(F)(F)Oc1ccccc1-c1nnc(-c2cccc(C(F)(F)F)c2)o1	-8.9*	i	i	0.87	i	-12	104*	i
CCN(CC)c1nc(-c2ccccc2)nc2ccccc12	-9.5*	i	i	.	i	-12	129*	i
COc1cccc(CN(C)C(=O)c2ccccc2Sc2ccccc2C#N)c1OC	-8.7*	i	i	.	i	-14	98*	i
O=S(=O)(c1ccc(Cl)cc1)N1CCN(S(=O)(=O)N2CCCCCC2)CC1	i	i	i	0.66	i	-2	.	.
COc1ccccc1NC(=O)c1ccc(-c2nn(C)c(=O)c3ccccc23)cc1	-9.9*	i	i	-1.6	i	-19	96*	i
COc1cc(Cl)c(C)cc1NC(=O)CSc1ccccc1	-9.4*	i	i	-0.048	i	-6	113*	i
O=C(/C=C/c1ccccc1)NC(NC(=S)Nc1ccc(Cl)cc1)C(Cl)(Cl)Cl (centres undefined)	i	i	i	.	i	-9	.	.
Cc1nc(NC(=O)CSc2nnc(C3CC3)n2N)c(Cl)cc1Cl	i	.	.	.	.	.	.	.
COc1ccc(C2c3ccc(O)cc3Oc3ncn4nc(-c5ccncc5)nc4c32)cc1OC (centres undefined)	-8.7*	i	i	-1.6	i	-12	80*	i
COCCOc1nc2c(c(=O)n(C)c(=O)n2C)n1Cc1cccc(OC)c1	-11*	i	i	-0.45	i	-7	66*	i
CCC(CO)Oc1cc(NCc2ccccc2Cl)c2ncn(C(C)C)c2c1 (centres undefined)	i	.	.	.	.	.	.	.
CCOc1ccc(OCCOCCOc2c(Cl)cccc2Cl)cc1	i	i	i	-0.038	i	-13	.	.
O=C(CN1CCCCC1)Nc1nc(-c2ccccc2)cs1	i	i	i	.	i	-3	.	.

Screening data as filed in PubChem BioAssay.
